An excerpt weighted towards active compounds, which were near 4% of everything screened.
rRNA inh HTS – selective bacterial rRNA inhibition in E. coli; E. coli WT GFP vs humanized-ribosome RFP mutants, fluorescence, 24 h; hits give low values; DMSO median 0, no signal -100; hit rate 1.6% among 350,000; GFP signal change (wild-type ribosome), % (no concentration beside the values);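 active = significant combined selectivity score with lowered wild-type GFP, culture density cut under 30%, mutant RFP and density less affected; inactive = any of these conditions unmet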
FN deposit inh – fibronectin deposition inhibition; AH1F fibroblasts, Alexa488-fibronectin deposition fluorescence, overnight; inhibition, % at 12.6 µM; hit rate 0.086% among 350,000; AID 743247;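 active = mean inhibition across replicates of 30% or more, regardless of how many single replicates reach that level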;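 also: positive control wells lacked labelled fibronectin entirely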
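Material: AH1F fibroblast monolayer depositing Alexa488-labelled fibronectin into matrix / Amount: 10000 AH1F cells per well / Signal: fluorescence 485/525 nm / Medium: DMEM, 2% serum / Compound: single dose, pinned / Incubation: 1 h cell adhesion before compound, then overnight fibronectin incubation / Reagent: Alexa488-FN, 24 nM final / Read-out: inhibition of fibronectin deposition signal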
SIRT5 block – inhibitors of human sirtuin-5 desuccinylase; AID 652115; hit rate 1.1% among 330,000; inhibition, % at 15 µM; Q9NXA8; Purified SirT5, succinyl-peptide AMC, trypsin-coupled fluorescence; in the data active = inhibition above about 15%
Target sequence (Q9NXA8 whole entry, looked up): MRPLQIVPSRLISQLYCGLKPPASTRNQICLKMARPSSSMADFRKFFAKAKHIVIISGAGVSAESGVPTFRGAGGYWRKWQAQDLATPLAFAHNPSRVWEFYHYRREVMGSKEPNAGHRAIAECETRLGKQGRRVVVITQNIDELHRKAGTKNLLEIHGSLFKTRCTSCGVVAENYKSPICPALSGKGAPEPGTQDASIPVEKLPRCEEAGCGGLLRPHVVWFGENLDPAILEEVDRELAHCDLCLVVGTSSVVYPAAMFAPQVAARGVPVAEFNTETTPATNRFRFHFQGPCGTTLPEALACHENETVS
FGF22 binding – shifts melting point of recombinant human FGF22; Q9HCT0; hit rate 1.5% among 340,000; recombinant FGF22 thermal shift, SYPRO orange fluorescence; percent of sucrose octasulfate shift, DMSO zero; activity (Tm shift, normalised), % at 9.99 µM;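 active = mean Tm shift, scaled 0 neutral to 100 positive control, at about 1.3% or above, every replicate too, limit read from the data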
Target sequence (Q9HCT0 whole entry, looked up): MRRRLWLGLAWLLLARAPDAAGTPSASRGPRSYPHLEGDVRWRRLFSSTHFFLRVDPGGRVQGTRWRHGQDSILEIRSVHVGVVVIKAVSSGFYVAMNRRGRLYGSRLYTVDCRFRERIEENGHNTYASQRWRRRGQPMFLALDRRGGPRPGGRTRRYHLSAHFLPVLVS
C2C12 statin – suppressors of simvastatin-induced myotoxicity in C2C12 myotubes; ATP luminescence, 48 h; scaled: DMSO 0, geranylgeraniol control 100; rescue of ATP level, % at 7.49 µM; hit rate 0.78% among 330,000; AID 602340;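 active = mean ATP rescue above about 67%, or every replicate alone reaching that limit, limit read from the data, passing the limit was not always enough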;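 also: myotubes were challenged with 10 µM simvastatin during compound exposure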
E-sel inducer – induces E-selectin expression in human endothelial cells. P16581. HUVEC E-selectin immunofluorescence imaging; normalized: neutral wells 0, TNF-alpha wells 100. activation, % at 7.58 µM. hit rate 0.37% among 260,000. AID 686992;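 active = mean E-selectin-positive cell signal at least 10% of the positive control, reached in at least 60% of replicates, without over 20% cell loss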
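assay system = HUVEC, human umbilical vein endothelial cells | input = 3,000 HUVEC seeded per well | medium = EGM-2 growth medium on 0.1% gelatin-coated wells | dosing = one compound dose added by pin transfer | signal = immunofluorescence imaging | read-out basis = % PE-positive cells | control set = TNF-alpha, DMSO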
* = called active by the depositor; ? = inconclusive; . = no result shown.

SMILES	rRNA inh HTS	FN deposit inh	SIRT5 block	FGF22 binding	C2C12 statin	E-sel inducer
C[C@H](CO)N1C[C@H](C)[C@H](CN(C)Cc2ccccc2)Oc2ccc(NC(=O)CCCCCC(=O)Nc3ccccc3N)cc2CC1=O	-2.8	.	0.5	0.0	79.9*	0.6
c1ccc2[nH]c(CSc3nnc(-c4ccncc4)o3)nc2c1	.	.	.	.	85.0*	.
COC(=O)[C@]1(Cc2ccccc2)N[C@H](CN(C)C(=O)Nc2ccc(F)cc2)[C@@H]2C(=O)N(C)C(=O)[C@@H]21	13.9	1.7	-2.1	0.0	-4.4	-1.4
Cc1ccc(O)c(C(=O)/C=C/c2ccc3c(c2)OCCCO3)c1	-12.6	.	-4.9	0.3	.	.
O=C(C[C@@H]1CC[C@H](NC(=O)c2ccc3c(c2)OCO3)[C@@H](CO)O1)NCc1ccc(Cl)cc1	-7.1	.	0.7	0.0	3.1	0.1
C/C(=N\O)c1cccc(Br)c1	-25.2*	-2.2	-0.4	0.0	13.4	0.1
C[C@@H]1CN([C@@H](C)CO)C(=O)c2cccc(NC(=O)c3nc4ccccc4s3)c2O[C@@H]1CN(C)C(=O)Nc1ccccc1	-5.6	.	15.0	0.2	25.1	0.3
O=C(C1CCOCC1)N1CC(=O)N2[C@H](CO)[C@H](c3ccc(-c4ccccc4F)cc3)[C@H]2C1	1.8	.	12.3	.	.	0.3
COc1ccc(S(=O)(=O)N(C)C[C@@H]2OCCCC[C@H](C)Oc3ccc(NC(=O)Nc4ccc(F)cc4)cc3C(=O)N([C@H](C)CO)C[C@H]2C)cc1	1.5	8.4	16.8*	-0.5	-12.5	0.6
C[C@@H]1CN([C@H](C)CO)C(=O)c2cc(NC(=O)CCC(F)(F)F)ccc2O[C@H]1CN(C)Cc1ccc(Oc2ccccc2)cc1	-2.9	-3.1	26.5*	-0.2	.	0.0
COCC(=O)N1CC(=O)N2[C@@H](CO)[C@H](c3ccc(C#CC4CCCCC4)cc3)[C@@H]2C1	4.2	.	.	.	.	-0.3
COc1ccc(S(=O)(=O)N2CCCCC2c2cc(C(=O)Nc3ccc4c(c3)OCO4)no2)cc1 (centres undefined)	-3.5	35.2*	1.8	-0.2	-10.9	0.1
COc1ccc(CNCC(O)(c2ccccc2)c2ccccc2)cc1OC	5.5	3.6	1.7	43.3*	.	.
Cc1[nH]n(-c2ccccc2)c(=O)c1N=Nc1ccc(C(=O)O)cc1	3.1	6.8	6.8	0.0	12.1	0.5
Cc1noc(C)c1S(=O)(=O)N(C)C[C@@H]1Oc2ccc(NS(C)(=O)=O)cc2C(=O)N([C@H](C)CO)C[C@@H]1C	.	.	.	.	11.8	?
O=C1N=c2ccccc2=C1c1sc(=S)n(NC(=O)c2ccccc2)c1O	3.5	1.8	-1.9	0.1	.	-0.2
Cc1noc(C)c1NC(=O)N(C)C[C@H]1Oc2ccc(NS(=O)(=O)c3ccc(Cl)cc3)cc2CC(=O)N([C@H](C)CO)C[C@H]1C	1.4	.	-1.9	-0.3	-15.8	0.0
COc1cccc(Nc2nc(N)nc(-c3oc4ccccc4c3C)n2)c1	.	-4.8	.	.	-76.3	.
CN(C)/C=N/c1nc2ncc(-c3ccc(Cl)cc3)c(/N=C/N(C)C)n2n1	29.4	-9.7	-0.7	43.1*	2.3	.
O=[N+]([O-])c1ccccc1S(=O)(=O)N/C(=N/S(=O)(=O)c1ccccc1)c1ccccc1	-3.8	16.4	.	43.3*	-13.2	0.0
COC(=O)C1CCN(C(=O)Cc2ccccc2OC)CC1	11.3	5.6	2.3	43.1*	.	.
CC(C)CC1NC(=O)N(CCCCN2C(=O)c3ccccc3C2=O)C1=O (centres undefined)	8.2	0.1	-1.9	43.5*	.	1.4
CC(=O)CCc1ccc(OCC(=O)Nc2cccc(S(=O)(=O)N(C)c3ccccc3)c2)cc1	-9.2	-2.0	16.9*	-0.4	-6.5	-1.9
CCn1cc(CCC(=O)NC(C)c2ccccc2)c2ccccc21 (centres undefined)	-7.8	-1.6	-0.3	0.0	-4.9	1.8
CO[C@@H]1CN(C)C(=O)c2ccc(NC(=O)Nc3ccccc3)cc2OC[C@H](C)N(C(=O)CN(C)C)C[C@@H]1C	-0.3	-11.1	-9.5	-0.4	-3.9	-0.1
SMILES	rRNA inh HTS	FN deposit inh	SIRT5 block	FGF22 binding	C2C12 statin	E-sel inducer
Cc1ccccc1S(=O)(=O)N1CCCCN2[C@H](CO)[C@@H](c3ccc(-c4ccccc4)cc3)[C@@H]2C1	.	.	18.7*	-0.4	.	.
C[C@@H]1CN([C@@H](C)CO)C(=O)c2cc(NC(=O)Cc3cn(C)c4ccccc34)ccc2O[C@@H]1CN(C)C(=O)Nc1cccc2ccccc12	-0.8	.	-9.9	-0.2	0.2	.
COc1ccc(CC(=O)N2CCC(c3ccccc3)C2)cc1 (centres undefined)	0.1	12.3	-2.7	44.1*	.	-2.8
CCOC(=O)c1sc(-c2ccc(Cl)cc2Cl)nc1O	-29.3*	-3.9	-4.3	-0.1	.	.
C[C@@H]1CCCCO[C@H](CN(C)CC2CC2)[C@H](C)CN([C@H](C)CO)C(=O)c2cc(NC(=O)NC3CCCCC3)ccc2O1	4.1	.	-3.3	0.2	.	0.4
COc1ccc(CN2C(=O)c3ccccc3C2c2nnnn2Cc2ccccc2)cc1OC (centres undefined)	-5.7	2.2	-3.2	-0.1	.	4.0
CCCNC(=O)COC(=O)c1ccc(Cl)c(S(=O)(=O)N2CCCC2)c1	.	1.1	.	.	27.9	.
CN(C)S(=O)(=O)c1cc(C(=O)NCc2ccccc2)c(Cl)cc1Cl	-2.2	2.9	-1.2	42.9*	2.2	.
O=C(COCC(=O)N/N=C/c1ccccc1F)N/N=C/c1ccccc1F	-1.4	1.0	4.7	0.1	.	-1.4
COc1ccc(Cc2nnc(NC(=O)c3ccccc3[N+](=O)[O-])s2)cc1	-29.8*	-0.7	-3.4	0.3	.	-0.1
CC(Cc1ccccc1)N/C=C1/CC(=O)NC1=O (centres undefined)	.	-7.7	.	.	6.7	.
C[C@@H]1CN([C@@H](C)CO)C(=O)Cc2cc(NC(=O)CCCCCC(=O)Nc3ccccc3N)ccc2O[C@@H]1CN(C)C(=O)Nc1ccc2c(c1)OCO2	3.1	.	9.5	-0.4	5.2	181.2*
Cc1ccc(N2CC(O)(c3cccs3)[N+]3=C2CCCC3)cc1 (centres undefined)	5.4	-7.8	-2.1	0.1	.	2.0
COc1ccc(-n2c(SCC(=O)C(C)(C)C)nc3c(sc(=S)n3-c3ccccc3)c2=O)c(OC)c1	6.0	1.5	-0.3	-0.3	1.2	-0.1
C[C@H]1CN([C@@H](C)CO)S(=O)(=O)c2ccc(C3=CCCC3)cc2O[C@H]1CN(C)C(=O)c1ccccn1	-4.2	.	-3.0	-0.1	-5.9	0.0
O=C(Cc1ccc(Br)cc1)OCC(=O)c1ccc[nH]1	-23.2*	7.7	4.0	0.3	11.0	-0.1
COCC#Cc1ccc([C@H]2[C@@H](CO)N3C(=O)CN(C(=O)Nc4cc(F)ccc4F)C[C@@H]23)cc1	4.7	.	.	.	.	.
O=C(CN1CCOCC1)N/N=C/c1ccc(-c2ccc(C(=O)O)cc2)o1	7.0	-1.8	16.7*	-0.2	.	.
CC=Cc1ccc2n(c1=O)C[C@@H]1[C@@H](CO)[C@H](C(=O)NC3CCC3)N(CCC)[C@H]21 (mixture of isomers)	-1.6	.	7.6	.	.	0.0
CN(C)S(=O)(=O)n1cc(/C=C(\NC(=O)c2ccccc2Cl)C(=O)NCCCn2ccnc2)c2ccccc21	7.1	5.6	19.0*	0.1	-10.4	14.3

Screening results as filed in PubChem BioAssay.
